Test results taken from the EternaBench riboswitch data.

Test system: MS2 coat protein
Assay: apparent Kd, MS2 coat protein; higher = weaker binding; RNA-MaP array
Summary of the method: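 Apparent Kd was taken as the median of binding curves fitted cluster by cluster. The designed RNAs were made by transcription of sequenced DNA templates on an Illumina sequencing chip and exposed to fluorescently labeled MS2 coat protein (1.5 nM to 3 μM) at room temperature, with or without input ligand, for 0.8–1.5 h at the lowest and 10–20 min at the highest concentrations. Any design measured on fewer than 10 clusters was left out.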

[1] = designed as: ON switch for flavin mononucleotide, no ligand
[2] = ligand present: flavin mononucleotide, designed as: ON switch for flavin mononucleotide
[3] = designed as: ON switch for theophylline, no ligand
[4] = ligand present: theophylline, designed as: ON switch for theophylline
[5] = designed as: OFF switch for flavin mononucleotide, no ligand
[6] = ligand present: flavin mononucleotide, designed as: OFF switch for flavin mononucleotide
[7] = designed as: OFF switch for tryptophan, no ligand
[8] = ligand present: tryptophan, designed as: OFF switch for tryptophan
[9] = designed as: ON switch for tryptophan, no ligand
[10] = ligand present: tryptophan, designed as: ON switch for tryptophan

## GCGCGGCGUGAAGGAUAUGGUUCAGUACAUGAGGAUCACCCAUGUCAGACAGCAUCGGGGCCGUCCCAGAAGGUCACACGUUUU
[1]
  apparent Kd: 0.00914 µM
[2]
  apparent Kd: 0.00736 µM

## GCUUAGAAACCUGAUACCAGUCAGCCCUAUGACAUGAGGAUCACCCAUGUGAUACUCACGGACCCUUGGCAGCAGGGUCGAUUAC
[3]
  apparent Kd: 0.695 µM
[4]
  apparent Kd: 0.429 µM

## GCUUGACAUGAGGAUCACCCAUGUAAAUGAGAGACAGGAUAUACGAGACACGUAGGGUAGGUAGAAGGGUCGACUG
[1]
  apparent Kd: 0.0151 µM
[2]
  apparent Kd: 0.00969 µM

## GGAAUCUUUCGAGGAUAUGUCCCACAAUAGUGCCUACCGGGUAACAUGAGGAUCACCCAUGUGAGACAGAAGGCGAGGUUUGGC
[5]
  apparent Kd: 0.00986 µM
[6]
  apparent Kd: 0.0381 µM

## GGCGUAUCAGGAUAUGCGUUUUGAGACAUGAGGAUCACCCAUGUCCUUAGCUCAGUUAAAGCAGAAGGGAUUAUUA
[5]
  apparent Kd: 0.0169 µM
[6]
  apparent Kd: 0.0341 µM

## GGCUCCGUAGGAUAUCGUAUUAGCGACAUGAGGAUCACCCAUGUUCAUUUGUCCUCAAUACGAGAAGGACGAACUC
[5]
  apparent Kd: 0.0161 µM
[6]
  apparent Kd: 0.0183 µM

## GGGGGUUGGACAGGAUAUAGAGGUCUCGUGUGGAGAUGCACAACGACAUGAGGAUCACCCAUGUGCUAGAAGGGUCUGCGAUAG
[1]
  apparent Kd: 0.0193 µM
[2]
  apparent Kd: 0.0161 µM

## GGGUCGCGUUCGGCCGCCACUUGGAAACAUGAGGAUCACCCAUGUCAUAUGGUGGGACAUGUUGUAAGGACCGGGAACCGUCCUA
[7]
  apparent Kd: 0.0642 µM
[8]
  apparent Kd: 0.0881 µM

## GGUGAGUCAGGAUAUUGUGCAUUUGAGACCCACACGGGACACAAGAAGGGACAUGAGGAUCACCCAUGUGCUCA
[5]
  apparent Kd: 0.00973 µM
[6]
  apparent Kd: 0.0128 µM

## GGUUAACAUGAGGAUCACCCAUGUAAGGAUAUCGGGCUGUCCAGGCGAUAGUACACGUCGAGAAGGUACGCGGU
[5]
  apparent Kd: 0.0108 µM
[6]
  apparent Kd: 0.0122 µM

## GGUUCAUCGUCGGCCGCCACUCACAUGAGGUGGAGCUGUAAACAUGAGGAUCACCCAUGUUGUUAGAGGACCGGGACGUGACGGC
[7]
  apparent Kd: 0.0338 µM
[8]
  apparent Kd: 0.0367 µM

## GGUUGACAUGAGGAUCACCCAUGUGAGGAUAUAACAAGUGGGAGCUCUCCAUGAAAAGUUAGAAGGCACUUGGU
[5]
  apparent Kd: 0.0618 µM
[6]
  apparent Kd: 0.0529 µM

## GUACACAUGAGGAUCACCCAUGUACUGGUACGAGGACCGGUACGGCCGCCACUCGCCGAGAUUCAUAACACAUCAGAAAGCUCAC
[9]
  apparent Kd: 0.0176 µM
[10]
  apparent Kd: 0.0156 µM

## GUACAUAUAGAGAAGGGUGAGUAUAUCAGCCUCACAGGAUAUCUGAUGAGUGACAUGAGGAUCACCCAUGUGGUUGUCGGUAGG
[5]
  apparent Kd: 0.214 µM
[6]
  apparent Kd: 0.102 µM

## GUAUACAUGAGGAUCACCCAUGUCGUUCUCUUGAGAUGAACAGAGGAUAUGUGAGUAAUAGCGUGACAGAAGGCUGGACAUGAU
[5]
  apparent Kd: 0.0277 µM
[6]
  apparent Kd: 0.0169 µM

## GUAUGGGCUGUAAGGAUAUCUAAGCCGGUUGUGGCAGAGAAGGUACAUGAGGAUCACCCAUGUGGACUUGGGUC
[5]
  apparent Kd: 0.0139 µM
[6]
  apparent Kd: 0.0157 µM

## GUGGCAGGUGUCAGCCACAUGAGGAUCACCCAUGUUACUGAUCAGGAUAUUCGUGUGCGUCGCCGGAAGAAGGGAUUUGGACAU
[5]
  apparent Kd: 0.123 µM
[6]
  apparent Kd: 0.0641 µM

## GUGUUCACUGCAGGAUAUGUACAUGAGGAUCACCCAUGUUGAAACGGCUGGAAUCGGCAGAUGAAACAGAAGGGCAUGAAAAUU
[1]
  apparent Kd: 0.0128 µM
[2]
  apparent Kd: 0.00909 µM

## GUUAAAGAACGAGGAUAUAUUUGGUGAGGAGUACACAUGAGGAUCACCCAUGUCCAUCCUAUUCCAUAGAAGGCGUAGAGUUUU
[1]
  apparent Kd: 0.00671 µM
[2]
  apparent Kd: 0.00695 µM

## GUUAGCACUUAAGGAUAUUGGAAGCGCGUCGUCCAAGAAGGUAAGUUCUUCGUCGACAUGAGGAUCACCCAUGUCAUGCAUGGC
[5]
  apparent Kd: 0.0165 µM
[6]
  apparent Kd: 0.0118 µM

## GUUAGUUGUGAGGAUAUUCAGAGAUCUCGAUCAGAAGAAGGCACUACAUGAGGAUCACCCAUGUAGAUUCUUAU
[5]
  apparent Kd: 0.00525 µM
[6]
  apparent Kd: 0.00888 µM

## GUUGAGGUGGUAGGAUAUAGUUUACACAUGAGGAUCACCCAUGUAUUCUAGACUUCAAGCCUCACCUAGAAGGACCCGUGCAAA
[5]
  apparent Kd: 0.00491 µM
[6]
  apparent Kd: 0.00475 µM

## UAAGAAUCAGGAUAUACAGAAAGAUCAACAAAGAGCCAUAAACAUGAGGAUCACCCAUGUAGAAGGGAACAAAU
[5]
  apparent Kd: 0.00814 µM
[6]
  apparent Kd: 0.00777 µM

## UACAUGAGGAUCACCCAUGUCAAACCGUUCUAGGACUAGGUAAGAAGGGUCAUCCUACAAUGUUGACAGGAUAUUACGUAGCUG
[1]
  apparent Kd: 0.348 µM
[2]
  apparent Kd: 0.0713 µM

## UAGAUAUGAGGAUAUACAUGAGGAUCACCCAUGUGGUUAUCAAACGACAUGACAUUUAGUAGAAGGCAAACAUC
[5]
  apparent Kd: 0.0235 µM
[6]
  apparent Kd: 0.021 µM

## UAGCCUCUUAGAGGAUAUUCAUAAGCACGCAAUGAAGAAGGCUAGGACAAGUGGGACAUGAGGAUCACCCAUGUGGGAAUAUGU
[5]
  apparent Kd: 0.0433 µM
[6]
  apparent Kd: 0.0368 µM

## UAGGAUAACACAGGAUAUACCCUUGUCGUCGGUUCUAAAUUACAUGAGGAUCACCCAUGUCUAAGGUAGAAGGGUGUUUGCGGU
[5]
  apparent Kd: 0.0316 µM
[6]
  apparent Kd: 0.0296 µM

## UAGGGUCUGUCGCGACAUGAGGAUCACCCAUGUGCUUAGUCAAGAAGGGCGGACAUGCAAAACCCGCAGGAUAUUGUAUGCACU
[5]
  apparent Kd: 0.254 µM
[6]
  apparent Kd: 0.0595 µM

## UAGUCGUGGGCAGGAUAUCACUUUAUGCCAAUAUGAGAAGGGCCGGUGACAAGGCGGGCGACCACAUGAGGAUCACCCAUGUAC
[5]
  apparent Kd: 0.0796 µM
[6]
  apparent Kd: 0.0479 µM

## UAUCGCGCGGCGGCCGCCACUAAUGGCAGAUCUGUCGACUAACAUGAGGAUCACCCAUGUCUAACUAGGACCGGGCCCAAGUUGU
[9]
  apparent Kd: 0.0475 µM
[10]
  apparent Kd: 0.0402 µM

## UAUCUACUAUGAGGAUAUCGACAAUGGAUGAACAUGAGGAUCACCCAUGUAACUCAUGGUCCCUUCGAGAAGGCAUGCUAUAAC
[5]
  apparent Kd: 0.055 µM
[6]
  apparent Kd: 0.0595 µM

## UCAAUACAGUCGGCCGCCACUGUAACCAAACCUACAUACCAACAUGAGGAUCACCCAUGUUUAUACAGGACCGGGACCUCUAUGA
[9]
  apparent Kd: 0.0366 µM
[10]
  apparent Kd: 0.0285 µM

## UCAAUCACACAUGAGGAUCACCCAUGUGAUAAUCAUGACUCAAGAAGGCAUGUGCAACUUGUUAAUGAGGAUAUUGGAGUAAUG
[5]
  apparent Kd: 0.0319 µM
[6]
  apparent Kd: 0.0223 µM

## UCACGGUCAGGAUAUCCUACCUUAGGGCAACCAUGGUAAACGGAGAAGGGACAUGAGGAUCACCCAUGUACAGC
[5]
  apparent Kd: 0.0129 µM
[6]
  apparent Kd: 0.0268 µM

## UCAGGUCCGAAGAAGGCGAAGCAACAUUACUAUCGAGGAUAUUCUACAUGAGGAUCACCCAUGUCACCAUCGAUGACAGAGAAU
[5]
  apparent Kd: 0.00765 µM
[6]
  apparent Kd: 0.00793 µM

## UCAGUGUCAGGAUAUUCUAACGAGGGUAGUGCGCCCUUUGUGAAGAAGGGACAUGAGGAUCACCCAUGUACUUG
[5]
  apparent Kd: 0.0512 µM
[6]
  apparent Kd: 0.125 µM

## UCAUCACAUGAGGAUCACCCAUGUCGUAGGUGAUCAGGAUAUGCCUAUGCCUCCAUGGCGGCAGAAGGGAUGCGGG
[1]
  apparent Kd: 0.795 µM
[2]
  apparent Kd: 0.603 µM

## UCCAGACAUGAGGAUCACCCAUGUUGUGAUACCAGAACCGUGGAGUUCCCUUGGCAGCACUAAGAAGUUCCUGGAUCAGCUAGCG
[3]
  apparent Kd: 0.0276 µM
[4]
  apparent Kd: 0.0328 µM

## UCCUACAAAGUCAGGAUAUUCGCACAGUCACGAGGGAAGAAGGGACAUGAGGAUCACCCAUGUAUUUACGCGUA
[5]
  apparent Kd: 0.0204 µM
[6]
  apparent Kd: 0.0272 µM

## UCGGCACAUGAGGAUCACCCAUGUAAGGAUAUACGAAGCUUGCAGUCGCUGUUAUUUGGUAGAAGGUACCCUCG
[5]
  apparent Kd: 0.0145 µM
[6]
  apparent Kd: 0.0125 µM

## UCGGGUAAGCAGAAGGCACUAGAUUCUCUUUCAGCGAUAUAACAUGAGGAUCACCCAUGUAGAGGUGAGGAUAUGCAGAAACGC
[1]
  apparent Kd: 0.169 µM
[2]
  apparent Kd: 0.0839 µM

## UCUAGAUCAUCGUGACAUGAGGAUCACCCAUGUCUGCGGGCAAGAAGGUGGUCGUUGUCUAACACCAAGGAUAUUGAGGGAGGU
[1]
  apparent Kd: 0.0515 µM
[2]
  apparent Kd: 0.0304 µM
